The results in this text go back to ChEMBL document CHEMBL5356937, “Dual FLT3/haspin kinase inhibitor based on 3H-pyrazolo[4,3-f]quinoline scaffold with activities against acute myeloid leukemia” (RSC Med Chem, 2023).

Test [1] concerns the target Receptor-type tyrosine-protein kinase FLT3 (Homo sapiens) (UniProt P36888). The test is described as follows: Inhibition of FLT3 (unknown origin) at 50 nM by ADP Glo kinase assay relative to control. In short, it runs like this:
(§1)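 In-house ADP-Glo assay: 9 ng/µL kinase, 10 µM ATP, 20 µM peptide substrate, 50 nM inhibitor in 25 mM MOPS pH 7.2, 12.5 mM β-glycerophosphate, 25 mM MgCl2, 2 mM EDTA, 0.2 mM DTT, 40 µg/mL BSA. Incubated 3 h, quenched with GLO reagent 40 min, detection reagent 1 h, luminescence read. Percent inhibition, mean of triplicates.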

For test [2], the system named is MV4-11. The test is described as follows: Anticancer activity against human MV4-11 cells assessed as cell growth inhibition at 50 nM incubated for 72 hrs by CellTiter-Blue Cell Viability Assay relative to control. The class given is functional. The gist of the method:
(§2)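 Cells plated at 5000/well in RPMI with 10% FBS and penicillin-streptomycin, incubated 24 h at 37 °C, 5% CO2, then exposed to 50 nM compound for 72 h. Viability read by CellTiter-Blue, absorbance at 570 nm 3 h after addition; vehicle and cell-free controls included. Percent growth inhibition given as mean of triplicates.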
(Resazurin is reduced to fluorescent resorufin, in cell work by metabolically active cells.)

Test [3] concerns the target T1, Serine/threonine-protein kinase haspin (Homo sapiens) (UniProt Q8TF76).
T1 sequence (whole entry): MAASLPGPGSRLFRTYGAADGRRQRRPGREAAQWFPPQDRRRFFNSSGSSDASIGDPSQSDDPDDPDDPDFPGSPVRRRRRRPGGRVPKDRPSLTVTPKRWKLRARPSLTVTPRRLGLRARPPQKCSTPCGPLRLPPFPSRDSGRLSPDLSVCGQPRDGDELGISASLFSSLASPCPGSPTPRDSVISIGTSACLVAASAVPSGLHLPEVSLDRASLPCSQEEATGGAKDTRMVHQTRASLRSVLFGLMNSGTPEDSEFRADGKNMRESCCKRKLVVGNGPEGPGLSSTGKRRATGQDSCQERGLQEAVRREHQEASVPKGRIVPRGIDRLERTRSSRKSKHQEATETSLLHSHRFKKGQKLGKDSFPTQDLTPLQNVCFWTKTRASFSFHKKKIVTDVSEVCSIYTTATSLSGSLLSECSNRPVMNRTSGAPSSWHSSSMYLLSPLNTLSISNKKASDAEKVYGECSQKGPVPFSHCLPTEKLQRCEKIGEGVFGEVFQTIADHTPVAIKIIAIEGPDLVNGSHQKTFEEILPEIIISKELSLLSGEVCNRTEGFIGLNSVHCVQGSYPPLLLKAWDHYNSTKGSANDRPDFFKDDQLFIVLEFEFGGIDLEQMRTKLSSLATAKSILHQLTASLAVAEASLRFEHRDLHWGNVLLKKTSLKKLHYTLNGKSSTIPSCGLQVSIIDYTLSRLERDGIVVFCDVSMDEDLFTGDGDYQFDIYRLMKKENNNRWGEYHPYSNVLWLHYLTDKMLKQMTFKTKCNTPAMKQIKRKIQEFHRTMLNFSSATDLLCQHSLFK
The test can be described thus: Inhibition of haspin (unknown origin) at 50 nM by ADP Glo kinase assay relative to control. The gist of the method:
as §1

The subject of test [4] is MOLM-14. The test is described as follows: Anticancer activity against human MOLM-14 cells assessed as cell growth inhibition at 50 nM incubated for 72 hrs by CellTiter-Blue Cell Viability Assay relative to control. The class given is functional. The gist of the method:
as §2

Another test relates to DNA. The test is described as follows: Binding affinity to DNA (unknown origin) assessed as DNA intercalation. The class given is nucleic-acid assay. The following applies: Homo sapiens.
Test [5] concerns MOLM-14. The test can be described thus: Anticancer activity against human MOLM-14 cells expressing FLT3 F691L mutant assessed as reduction in cell proliferation incubated for 72 hrs CellTiter-Blue Cell Viability Assay. The class given is functional. The gist of the method: (§3)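 Cells grown in RPMI + 10% FBS + penicillin-streptomycin, seeded 5000 per well, left 24 h at 37 °C, 5% CO2, then given graded compound concentrations for 72 h. CellTiter-Blue viability read as absorbance at 570 nm after 3 h; vehicle and cell-free controls. Nonlinear regression gave GI50; points are means of triplicates, confirmed by two scientists on separate days.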

Test [6] concerns the target Receptor-type tyrosine-protein kinase FLT3 (Homo sapiens, UniProt P36888, D835Y). The test can be described thus: Inhibition of FLT3 D835Y mutant (unknown origin).
Test [7] deals with T1, Serine/threonine-protein kinase haspin (Homo sapiens). The test is described as follows: Inhibition of haspin in human MOLM-14 cells assessed as reduction in histone H3 phosphorylation at Thr3 at 20 nM incubated for 24 hrs by immunoblotting analysis.
Test [8] relates to MOLM-14. The test is described as follows: Anticancer activity against human MOLM-14 cells expressing FLT3 D835Y mutant assessed as reduction in cell proliferation incubated for 72 hrs CellTiter-Blue Cell Viability Assay. Format: functional. The gist of the method: as §3
In test [9] the test system is MV4-11. The test can be described thus: Anticancer activity against human MV4-11 cells assessed as reduction in cell proliferation incubated for 72 hrs CellTiter-Blue Cell Viability Assay. Format: functional. In short, it runs like this: as §3
The target in test [10] is Receptor-type tyrosine-protein kinase FLT3 (Homo sapiens) (UniProt P36888). The test is described as follows: Inhibition of FLT3 in human MOLM-14 cells assessed as reduction in phosphorylation of FLT3 at 5 to 100 nM incubated for 2 hrs by immunoblotting. The class given is cell-based. The following applies: dose 5-100 nM. In short, it runs like this: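 MOLM-14 cells exposed to compound at 5, 20 or 100 nM for 2 h, lysed, protein normalized to BSA standard; SDS-PAGE, nitrocellulose transfer, overnight primary antibody, 2 h peroxidase secondary, chemiluminescent detection by CCD. Phospho-FLT3 bands normalized to actin; means of triplicates, SD.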
A general note: In western blotting, separated proteins are transferred to a membrane and probed.

Test [11] deals with Receptor-type tyrosine-protein kinase FLT3 (Homo sapiens, UniProt P36888, ITD). The test is described as follows: Inhibition of FLT3 ITD mutant (unknown origin).
Test [12] concerns MOLM-14. The test can be described thus: Anticancer activity against human MOLM-14 cells assessed as reduction in cell proliferation incubated for 72 hrs CellTiter-Blue Cell Viability Assay. The class given is functional. The gist of the method:
as §3

Activity calls are given as the source filed them. The rule behind the calls is not given here.

The inhibition is the change of the read-out against control, counted positive when it falls. With `O=C(NCc1nnc[nH]1)c1ccc(-c2nc3ccc4[nH]ncc4c3c3c2CCCC3)cc1`, the inhibition in test [1] is 49%; in [3], 57%. The Activity in the test with MV4-11 [2] turned out to be 52%; in the test with MOLM-14 [4] it was 48%.
Turning to `O=C(NCc1nccs1)c1ccc(-c2nc3ccc4[nH]ncc4c3c3c2CCCC3)cc1`, the values for the inhibition in test [1] and in [3] were 53% and 68%, respectively. Besides, the Activity with MV4-11 [2] amounted to 60%; in the test on MOLM-14 [4], 55%.
For `O=C(NCc1ncc[nH]1)c1ccc(-c2nc3ccc4[nH]ncc4c3c3c2CCCC3)cc1` the same measures were 76%, 77%, 80% and 84%.
For `FC(F)(F)c1n[nH]cc1-c1nc2ccc3[nH]ncc3c2c2c1CCCC2` the same measures were 81%, 39%, 92% and 90%.
For the compound `O=C1c2c(O)ccc(O)c2C(=O)c2c(NCCNCCO)ccc(NCCNCCO)c21`, in the test on DNA, the result was Active.
For `O=C(NCc1nnn[nH]1)c1ccc(-c2nc3ccc4[nH]ncc4c3c3c2CCCC3)cc1`, the figures for the inhibition in test [1] and in test [3] were 51% and 57%, respectively. Moreover, the values for the Activity in the test on MV4-11 [2] and with MOLM-14 [4] were 41% and 50%, respectively.
In general, GI50 refers to the concentration that inhibits growth by half. As a reminder, the IC50 is the midpoint of a concentration-inhibition curve. A high value points to weaker potency. On to `Cc1c[nH]c(CNC(=O)c2ccc(-c3nc4ccc5[nH]ncc5c4c4c3CCCC4)cc2)n1`, for which the GI50 in the test on MOLM-14 [5] was 2.2 nM; in the test on MOLM-14 [8], 4.3 nM; in the test with MV4-11 [9], 8.9 nM; in the test on MOLM-14 [12], 22.4 nM. Also, the half-maximal inhibitory concentration (IC50) in test [6] is 0.024 nM; in test [11] it was 0.121 nM. For the same compound, the inhibition in test [1] came out at 94%; in [3] it was 97%. For the same compound, the Activity with MV4-11 [2] was determined as 94%; in the test on MOLM-14 [4], 96%. Further, in test [7], the inhibition result was “Active”. Moreover, in [10], the result was Active. Besides, in the test with DNA, the result was inactive.
Take `CCc1nc(C(N)=O)c(Nc2ccc(N3CCC(N4CCN(C)CC4)CC3)c(OC)c2)nc1NC1CCOCC1` [GILTERITINIB]: the figures for the inhibition in [1] and in [3] were 93% and 11%, respectively. Also, the figures for the Activity in the test with MV4-11 [2] and in the test on MOLM-14 [4] were 91% and 87%, respectively. In test [7], the inhibition result was “inactive”.
For the compound `Cn1ccnc1CNC(=O)c1ccc(-c2nc3ccc4[nH]ncc4c3c3c2CCCC3)cc1`, the inhibition in [1] is 14%; in [3], 26%. Moreover, the figures for the Activity in the test with MV4-11 [2] and with MOLM-14 [4] were 25% and 21%, respectively.
Turning to `O=C(NCc1ncc[nH]1)c1ccc(-c2nc3ccc4[nH]ncc4c3c3c2CCCC3)cc1F`, the values for the inhibition in test [1] and in test [3] were 85% and 76%, respectively. Further, the figures for the Activity in the test with MV4-11 [2] and with MOLM-14 [4] were 82% and 80%, respectively.
In the case of `O=C(NCc1c[nH]cn1)c1ccc(-c2nc3ccc4[nH]ncc4c3c3c2CCCC3)cc1`, the inhibition in test [1] was 49%; in test [3] it was 54%. Further, the Activity in the test with MV4-11 [2] is on record as 62%; in the test on MOLM-14 [4], 67%.
In the case of `O=C(NCc1ncc[nH]1)c1ccc(-c2nc3ccc4[nH]ncc4c3c3c2CCCC3)c(F)c1`, the inhibition worked out at 88% in test [1] and 53% in test [3]. In addition, the values for the Activity in the test with MV4-11 [2] and in the test with MOLM-14 [4] were 79% and 87%, respectively.
In the same order, the values of `O=C(NCCn1ccnc1)c1ccc(-c2nc3ccc4[nH]ncc4c3c3c2CCCC3)cc1` are 31%, 33%, 35% and 42%.
In the same order, the values of `O=C(NCCc1ncc[nH]1)c1ccc(-c2nc3ccc4[nH]ncc4c3c3c2CCCC3)cc1` are 71%, 78%, 69% and 73%.
For `O=C(NCc1cc[nH]c1)c1ccc(-c2nc3ccc4[nH]ncc4c3c3c2CCCC3)cc1` the same measures were 46%, 41%, 28% and 39%.
